Experimental data from ChEMBL document CHEMBL4602726, “Discovery of the First Vitamin K Analogue as a Potential Treatment of Pharmacoresistant Seizures” (J Med Chem, 2020).

Columns and labels:
[1] = Toxicity in CF1 mouse assessed as induction of motor impairment during acute (1 hr) observation period by rotarod assay; settings: CF1, mouse, in vivo
Outline: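 Male CF-1 mice, ip dosing in miglyol 840/DMSO (95%/5%), up to 800 mg/kg. Rotarod at 6 rpm done 1 h after dosing, on the same animals just before 6 Hz testing. Falling three times within one minute scored as impaired; animals also inspected visually.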

Danio rerio [2] = species: Danio rerio; assay: Anti-seizure activity in Zebrafish; format: functional, organism-based
Outline: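 Single 7 dpf zebrafish larvae per well, pretreated 1 h at […] with compound (10 or 5 μM) in E3 buffer from DMSO stock. Then 15 mM PTZ added and movement tracked 15 min in 1-min bins. VPA 5 and 10 mM as positive controls, n=8 per group, one-way ANOVA.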

[3] = Tmax in CD1 mouse at 20 mg/kg, ip measured after 0.083 to 24 hrs by LC-MS/MS analysis; format: ADME, organism-based; settings: in vivo
[4] = Cmax in CD1 mouse at 20 mg/kg, ip measured after 0.083 to 24 hrs by LC-MS/MS analysis; format: ADME, organism-based; set-up: dose 20 mg/kg, route intraperitoneal; settings: in vivo
Outline: (§1)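 Male CD-1 mice, 3 per route. Oral and ip at 20 mg/kg by gavage needle; iv at 5 mg/kg by tail vein. Vehicles were 20% DMA:40% PEG300:40% H2O for oral/iv and 5% DMSO:95% Neobee for ip. Blood sampled 0.083–24 h, plasma protein-precipitated with acetonitrile plus internal standard, LC-MS/MS (MRM). Non-compartmental analysis, linear trapezoidal AUC.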

[5] = AUClast in CD1 mouse at 20 mg/kg, ip measured after 0.083 to 24 hrs by LC-MS/MS analysis; format: ADME, organism-based; set-up: time lower 0.083 hr, dose 20 mg/kg, time upper 24 hr, route intraperitoneal; settings: in vivo; outline: as §1
[6] = Half life in mouse; format: ADME, organism-based; settings: in vivo
[7] = Half life in CD1 mouse at 20 mg/kg, ip measured after 0.083 to 24 hrs by LC-MS/MS analysis; format: ADME, organism-based; settings: in vivo; outline: as §1
Danio rerio [8] = species: Danio rerio; assay: Anti-seizure activity in Zebrafish larvae assessed as reduction in PTZ-induced increase in total swimming distance in 15 mins at 10 uM pre-incubated for 1 hr prior to PTZ-induced seizure induction relative to control; format: functional; set-up: scale not given: the % may be the effect or the level left
Danio rerio [9] = species: Danio rerio; assay: Anti-seizure activity in Zebrafish larvae assessed as reduction in PTZ-induced increase in total swimming distance in 15 mins at 5 uM pre-incubated for 1 hr prior to PTZ-induced seizure induction relative to control; format: functional; set-up: scale not given: the % may be the effect or the level left
[10] = Toxicity in Zebrafish; set-up: species or system Danio rerio; settings: in vivo, read-out: LD50 (the source's name)
[11] = Toxicity in mouse HT22 cells assessed as inhibition of cell viability at 50 uM incubated for 48 hrs by Cell-titer-Blue dye based fluorescence spectrophotometry relative to control; set-up: species or system HT-22; settings: read-out: Activity
Outline: (§2)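 HT-22 cells in DMEM high glucose with 10% FBS, 2000 per well. Serially diluted compound added after 12 h, incubated 48 h. […] Background subtracted, normalized to control wells.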

[12] = Toxicity in mouse HT22 cells assessed as inhibition of cell viability at 10 uM incubated for 48 hrs by Cell-titer-Blue dye based fluorescence spectrophotometry relative to control; set-up: species or system HT-22; settings: read-out: Activity; outline: as §2
Danio rerio [13] = species: Danio rerio; assay: Increase in ATP concentration in zebrafish at 1 uM incubated for 24 hrs by fluorometric ATP assay relative to control; format: functional
Outline: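 7 dpf zebrafish larvae, one per well, kept at 28.5°C for 24 h with compound in E3 buffer (DMSO stock). DMSO vehicle in control wells. Twelve fish per condition pooled, flash-frozen, homogenized in ATP buffer and centrifuged. ATP in the supernatant read by fluorescence at ex 535/em 587 nm, normalized to total protein (BCA), and expressed as nmole/mg relative to DMSO control. n = 7–13.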

Mus musculus = assay: Anti-seizure activity in ip dosed CF1 mouse assessed as attenuation of psychomotor seizures at stimulus intensities of 42 mA at pre-treated at 1 hr before test by 6 Hz limbic seizure test relative to control; format: functional
[14] = Drug reactivity with 2-mercaptoethanol measured over 6 hrs; format: physicochemical

SMILES	Activity (Danio rerio [9])	inhibition at 48 h, 50 µM [11]	inhibition at 48 h, 10 µM [12]	other results
CC[C@@H](C(N)=O)N1CCCC1=O				TD50 at 1 h [1]: > 500 mg/kg
C#CCNC1=CC(=O)c2ccccc2C1=O	7.4%			EC50 (Danio rerio [2]): 20 µM; Tmax [3]: 15 min; Cmax [4]: 1490 ng/mL; AUC(0-t) [5]: 978 ng·h/mL; half-life [6]: 66 min; half-life [7]: 66 min; Activity (Danio rerio [8]): 5.4%; LC50 [10]: > 20 µM
O=C1C=C(NCC2CC2)C(=O)c2ccccc21	-10.1%	54.1%	16.8%	Activity (Danio rerio [8]): -10.1%
CCC(O)CNC1=CC(=O)c2ccccc2C1=O (stereo not drawn)		69%	38.6%	
O=C1C=C(NCCC2CCCCC2)C(=O)c2ccccc21		2.09%	0.07%	
CC(C)(C)CNC1=CC(=O)c2ccccc2C1=O		22.4%	10.8%	
O=C1C=C(NCCC2CC2)C(=O)c2ccccc21		56.4%	34.7%	
CC1=C(NCCC(C)(C)C)C(=O)c2ccccc2C1=O	3.3%	17.5%	10.2%	
CC(C)(C)CCCNC1=CC(=O)c2ccccc2C1=O	-3%	6.75%	3.81%	
CC(C)(O)CCNC1=CC(=O)c2ccccc2C1=O	9.5%	59.7%	25.5%	Activity (Danio rerio [8]): -5.6%
CC(C)=CCNC1=CC(=O)c2ccccc2C1=O	-4.4%	38.3%	15%	
CC(C)CCCNC1=CC(=O)c2ccccc2C1=O		21.3%	28.8%	
CC(O)CCNC1=CC(=O)c2ccccc2C1=O (stereo not drawn)	0.78%	64.2%	19.4%	
CC1=C(NCCC(C)C)C(=O)c2ccccc2C1=O		21.4%	11.2%	
CC(C)CC(C)NC1=CC(=O)c2ccccc2C1=O (stereo not drawn)		15%	2.09%	
O=C1C=C(NCCC2CCCC2)C(=O)c2ccccc21	45%	43.8%	35.4%	
CN(CCCNC1=CC(=O)c2ccccc2C1=O)c1ccccc1	7.3%	10.2%	11.5%	
O=C1C=C(NCCC2CCC2)C(=O)c2ccccc21		36.3%	27.2%	Activity (Danio rerio [13]): 21.4%
CCN(C)CCNC1=CC(=O)c2ccccc2C1=O		101%	86.2%	
O=C1C=C(NCC2CCC2)C(=O)c2ccccc21		62.3%	33.7%	
CCC(C)CNC1=CC(=O)c2ccccc2C1=O (stereo not drawn)	23%	41.2%	14.8%	
CC(C)(C)CCNC1=CC(=O)c2ccccc2C1=O		17%	11.9%	
CN(C)CCNC1=CC(=O)c2ccccc2C1=O		99.8%	82.6%	
CCN(CC)CCNC1=CC(=O)c2ccccc2C1=O	-7.2%	100%	83.8%	Activity (Danio rerio [8]): 27%
CN(C)CCCNC1=CC(=O)c2ccccc2C1=O		96.7%	74.5%	Activity (Danio rerio [8]): -2.9%
CC(CO)CCNC1=CC(=O)c2ccccc2C1=O (stereo not drawn)	-2.4%	76.7%	25.7%	Activity (Danio rerio [8]): 8.2%
C=C(C)[C@@H]1CCC(C)=C[C@H]1c1c(O)cc(CCCCC)cc1O [CANNABIDIOL]				ED50 (Mus musculus): 174 mg/kg
NC(=O)OCC(COC(N)=O)c1ccccc1 [FELBAMATE]				ED50 (Mus musculus): 97.5 mg/kg; TD50 at 1 h [1]: 452 mg/kg
CC1=CC(=O)c2ccccc2C1=O [MENADIONE]				EC50 (Danio rerio [2]): 3 µM; Drug metabolism [14]: Metabolite_Detected; half-life [6]: 27 min; LC50 [10]: 6 µM
CCCC(CCC)C(=O)O [VALPROIC ACID]				ED50 (Mus musculus): 289 mg/kg
